From ChEMBL document CHEMBL3124806, “Imidazopyridine-fused [1,3]-diazepinones: synthesis and antiproliferative activity” (Eur J Med Chem, 2014)

Columns and labels:
Format in all cases: functional
OVCAR-3 = assay: Cytotoxicity against human OVCAR3 cells assessed as cell growth at 10 uM after 48 hrs by SRB assay relative to untreated control; conditions: OVCAR-3, 48 h, read-out: Activity
Method in brief: (§1)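 NCI-60 one-dose screen: each agent added at 10 µM, cultures incubated 48 h. Endpoint by sulforhodamine B protein-binding dye read spectrophotometrically; growth expressed as percent of untreated control cells.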

COLO 205 = assay: Cytotoxicity against human COLO205 cells assessed as cell growth at 10 uM after 48 hrs by SRB assay relative to untreated control; conditions: COLO 205, 48 h, read-out: Activity
Method in brief: (§2)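 NCI-60 panel screen at a single concentration of 10 μM with 48 h incubation. Cell density measured by sulforhodamine B protein-binding dye and read spectrophotometrically. Growth expressed as percent of untreated control cells.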

[1] = Cytotoxicity against human Hs578T cells assessed as cell growth at 10 uM after 48 hrs by SRB assay relative to untreated control; conditions: Hs-578T, read-out: Activity; method in brief: as §2
RXF 393 = assay: Cytotoxicity against human RXF393 cells assessed as cell growth at 10 uM after 48 hrs by SRB assay relative to untreated control; conditions: RXF 393, 48 h, read-out: Activity; method in brief: as §1
SNB-19 = assay: Cytotoxicity against human SNB19 cells assessed as cell growth at 10 uM after 48 hrs by SRB assay relative to untreated control; conditions: SNB-19, 48 h, read-out: Activity
Method in brief: (§3)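 NCI-60 single-dose screen. Compounds were added to the cultures at 10 μM and incubated for 48 h. The end point was sulforhodamine B protein staining read spectrophotometrically. Growth is reported as percent of untreated control cells.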

SN12C = assay: Cytotoxicity against human SN12C cells assessed as cell growth at 10 uM after 48 hrs by SRB assay relative to untreated control; conditions: read-out: Activity; method in brief: as §3
MDA-MB-231 = assay: Cytotoxicity against human MDA-MB-231 cells assessed as cell growth at 10 uM after 48 hrs by SRB assay relative to untreated control; conditions: MDA-MB-231, 48 h, read-out: Activity; method in brief: as §1
BT-549 = assay: Cytotoxicity against human BT549 cells assessed as cell growth at 10 uM after 48 hrs by SRB assay relative to untreated control; conditions: BT-549, 48 h, read-out: Activity; method in brief: as §2
SK-MEL-5 = assay: Cytotoxicity against human SK-MEL-5 cells assessed as cell growth at 10 uM after 48 hrs by SRB assay relative to untreated control; conditions: SK-MEL-5, 48 h, read-out: Activity; method in brief: as §3
HCC 2998 = assay: Cytotoxicity against human HCC2998 cells assessed as cell growth at 10 uM after 48 hrs by SRB assay relative to untreated control; conditions: HCC 2998, 48 h, read-out: Activity; method in brief: as §2
[2] = Cytotoxicity against human NCI-ADR-RES cells assessed as cell growth at 10 uM after 48 hrs by SRB assay relative to untreated control; conditions: read-out: Activity; method in brief: as §1
HOP-92 = assay: Cytotoxicity against human HOP92 cells assessed as cell growth at 10 uM after 48 hrs by SRB assay relative to untreated control; conditions: HOP-92, 48 h, read-out: Activity; method in brief: as §2
[3] = Cytotoxicity against human OVCAR5 cells assessed as cell growth at 10 uM after 48 hrs by SRB assay relative to untreated control; conditions: OVCAR-5, 48 h, read-out: Activity; method in brief: as §1
[4] = Cytotoxicity against human UO31 cells assessed as cell growth at 10 uM after 48 hrs by SRB assay relative to untreated control; conditions: UO-31, 48 h, read-out: Activity; method in brief: as §3
SK-MEL-2 = assay: Cytotoxicity against human SK-MEL-2 cells assessed as cell growth at 10 uM after 48 hrs by SRB assay relative to untreated control; conditions: SK-MEL-2, 48 h, read-out: Activity; method in brief: as §1
HCT-15 = assay: Cytotoxicity against human HCT15 cells assessed as cell growth at 10 uM after 48 hrs by SRB assay relative to untreated control; conditions: HCT-15, 48 h, read-out: Activity; method in brief: as §2
M14 = assay: Cytotoxicity against human M14 cells assessed as cell growth at 10 uM after 48 hrs by SRB assay relative to untreated control; conditions: M14, 48 h, read-out: Activity; method in brief: as §2
CAKI-1 = assay: Cytotoxicity against human Caki1 cells assessed as cell growth at 10 uM after 48 hrs by SRB assay relative to untreated control; conditions: CAKI-1, 48 h, read-out: Activity; method in brief: as §2
OVCAR-8 = assay: Cytotoxicity against human OVCAR8 cells assessed as cell growth at 10 uM after 48 hrs by SRB assay relative to untreated control; conditions: OVCAR-8, 48 h, read-out: Activity; method in brief: as §1
[5] = Cytotoxicity against human OVCAR4 cells assessed as cell growth at 10 uM after 48 hrs by SRB assay relative to untreated control; conditions: OVCAR-4, 48 h, read-out: Activity; method in brief: as §1
CCRF-CEM = assay: Cytotoxicity against human CCRF-CEM cells assessed as cell growth at 10 uM after 48 hrs by SRB assay relative to untreated control; conditions: read-out: Activity; method in brief: as §2
NCI-H460 = assay: Cytotoxicity against human NCI-H460 cells assessed as cell growth at 10 uM after 48 hrs by SRB assay relative to untreated control; conditions: NCI-H460, 48 h, read-out: Activity; method in brief: as §1
NCI-H522 = assay: Cytotoxicity against human NCI-H522 cells assessed as cell growth at 10 uM after 48 hrs by SRB assay relative to untreated control; conditions: NCI-H522, 48 h, read-out: Activity; method in brief: as §1
SK-MEL-28 = assay: Cytotoxicity against human SK-MEL-28 cells assessed as cell growth at 10 uM after 48 hrs by SRB assay relative to untreated control; conditions: SK-MEL-28, 48 h, read-out: Activity; method in brief: as §3
HT-29 = assay: Cytotoxicity against human HT-29 cells assessed as cell growth at 10 uM after 48 hrs by SRB assay relative to untreated control; conditions: HT-29, 48 h, read-out: Activity; method in brief: as §2
NCI-H322M = assay: Cytotoxicity against human NCI-H322M cells assessed as cell growth at 10 uM after 48 hrs by SRB assay relative to untreated control; conditions: read-out: Activity; method in brief: as §1
ACHN = assay: Cytotoxicity against human ACHN cells assessed as cell growth at 10 uM after 48 hrs by SRB assay relative to untreated control; conditions: read-out: Activity; method in brief: as §2
[6] = Cytotoxicity against human UACC257 cells assessed as cell growth at 10 uM after 48 hrs by SRB assay relative to untreated control; conditions: UACC-257, 48 h, read-out: Activity; method in brief: as §3
SF-539 = assay: Cytotoxicity against human SF539 cells assessed as cell growth at 10 uM after 48 hrs by SRB assay relative to untreated control; conditions: SF-539, 48 h, read-out: Activity; method in brief: as §1
SK-OV-3 = assay: Cytotoxicity against human SKOV3 cells assessed as cell growth at 10 uM after 48 hrs by SRB assay relative to untreated control; conditions: SK-OV-3, 48 h, read-out: Activity; method in brief: as §3
T47D = assay: Cytotoxicity against human T47D cells assessed as cell growth at 10 uM after 48 hrs by SRB assay relative to untreated control; conditions: read-out: Activity; method in brief: as §3
NCI-H226 = assay: Cytotoxicity against human NCI-H226 cells assessed as cell growth at 10 uM after 48 hrs by SRB assay relative to untreated control; conditions: NCI-H226, 48 h, read-out: Activity; method in brief: as §1

Compound	growth at 10 µM (OVCAR-3)	growth at 10 µM (COLO 205)	growth at 10 µM [1]	growth at 10 µM (RXF 393)	growth at 10 µM (SNB-19)	growth at 10 µM (SN12C)	growth at 10 µM (MDA-MB-231)	growth at 10 µM (BT-549)	growth at 10 µM (SK-MEL-5)	growth at 10 µM (HCC 2998)	growth at 10 µM [2]	growth at 10 µM (HOP-92)	growth at 10 µM [3]	growth at 10 µM [4]	growth at 10 µM (SK-MEL-2)	growth at 10 µM (HCT-15)	growth at 10 µM (M14)	growth at 10 µM (CAKI-1)	growth at 10 µM (OVCAR-8)	growth at 10 µM [5]	further results
O=C1c2c(nc3ccccn23)N=C(c2ccccc2)N2CCC[C@@H]12	105%	99.3%	96.7%	98.5%	103%	99.6%	94.6%	99.1%	94.7%	94.7%	97.7%	82.7%	94.2%	88.7%	114%	93.8%	96.5%	95.4%	98.7%	95.2%	growth at 10 µM (CCRF-CEM): 104%; growth at 10 µM (NCI-H460): 103%; growth at 10 µM (NCI-H522): 127%; growth at 10 µM (SK-MEL-28): 108%; growth at 10 µM (HT-29): 114%; growth at 10 µM (NCI-H322M): 106%; growth at 10 µM (ACHN): 97.9%; growth at 10 µM [6]: 94.5%; growth at 10 µM (SF-539): 89.8%; growth at 10 µM (SK-OV-3): 103%; growth at 10 µM (T47D): 93.6%; growth at 10 µM (NCI-H226): 94.9%
COc1ccc(C2=Nc3nc4ccccn4c3C(=O)[C@H](C)N2)cc1	98.3%	97.5%	98.3%	121%	99.1%	97.7%	84.9%	85.7%	100%	97.8%	96.5%	72.5%	101%	55.6%	83.4%	85.2%	95.4%	93.5%	97.4%	98.4%	growth at 10 µM (CCRF-CEM): 91.7%; growth at 10 µM (NCI-H460): 105%; growth at 10 µM (NCI-H522): 87.4%; growth at 10 µM (SK-MEL-28): 105%; growth at 10 µM (HT-29): 98.5%; growth at 10 µM (NCI-H322M): 80.3%; growth at 10 µM (ACHN): 83.8%; growth at 10 µM [6]: 96.1%; growth at 10 µM (SF-539): 97.3%; growth at 10 µM (SK-OV-3): 94.7%; growth at 10 µM (T47D): 97%; growth at 10 µM (NCI-H226): 86.9%
COc1ccc(C2=Nc3nc4ccccn4c3C(=O)[C@H](Cc3ccccc3)N2)cc1	110%	127%	96.4%	107%	103%	113%	121%	85.3%	104%	96.4%	89.2%	95.6%	107%	83.5%	106%	101%	98.3%	87.7%	91.4%	112%	growth at 10 µM (CCRF-CEM): 99.4%; growth at 10 µM (NCI-H460): 104%; growth at 10 µM (NCI-H522): 94.7%; growth at 10 µM (SK-MEL-28): 98.1%; growth at 10 µM (HT-29): 117%; growth at 10 µM (NCI-H322M): 106%; growth at 10 µM (ACHN): 101%; growth at 10 µM [6]: 92.3%; growth at 10 µM (SF-539): 97.2%; growth at 10 µM (SK-OV-3): 110%; growth at 10 µM (T47D): 98.8%; growth at 10 µM (NCI-H226): 98.6%
C[C@@H]1NC(c2ccc(N(C)C)cc2)=Nc2nc3ccccn3c2C1=O	101%	94.2%	83.3%	111%	95.2%	102%	78.9%	88.1%	95.4%	103%	80.3%	33%	90.5%	53.7%	88.6%	94.7%	101%	89.7%	88.2%	91.8%	growth at 10 µM (CCRF-CEM): 88.7%; growth at 10 µM (NCI-H460): 91.9%; growth at 10 µM (NCI-H522): 79.4%; growth at 10 µM (SK-MEL-28): 113%; growth at 10 µM (HT-29): 101%; growth at 10 µM (NCI-H322M): 69.2%; growth at 10 µM (ACHN): 85.3%; growth at 10 µM [6]: 97.6%; growth at 10 µM (SF-539): 92.7%; growth at 10 µM (SK-OV-3): 91%; growth at 10 µM (T47D): 80.7%; growth at 10 µM (NCI-H226): 77.5%
